Assay results: ChEMBL document CHEMBL1153132, “Novel sulfamoyl benzamides as selective CB(2) agonists with improved in vitro metabolic stability” (Bioorg Med Chem Lett, 2010)
Active and inactive are the calls of the source.

How the values were obtained:
Homo sapiens = species: Homo sapiens; assay: Selectivity, ratio of Ki for human CB1 to Ki for human CB2
How it was run: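 Ki at each receptor came from displacement of [³H]CP-55940 binding in membranes containing cloned human CB₁ or CB₂ receptor. Ki values are geometric means of at least three separate determinations. Selectivity is Ki CB₁ divided by Ki CB₂.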

Cannabinoid receptor 2 [1] = target: T1, Cannabinoid receptor 2 (Homo sapiens, UniProt P34972); assay: Displacement of [3H]CP-55940 from human CB2 receptor
How it was run: (§1)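 Membranes with cloned human CB1 or CB2 receptors; test ligand displaces [3H]CP-55940; Ki values are geometric means of at least three separate determinations.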
Target sequence in this assay (P34972 whole entry): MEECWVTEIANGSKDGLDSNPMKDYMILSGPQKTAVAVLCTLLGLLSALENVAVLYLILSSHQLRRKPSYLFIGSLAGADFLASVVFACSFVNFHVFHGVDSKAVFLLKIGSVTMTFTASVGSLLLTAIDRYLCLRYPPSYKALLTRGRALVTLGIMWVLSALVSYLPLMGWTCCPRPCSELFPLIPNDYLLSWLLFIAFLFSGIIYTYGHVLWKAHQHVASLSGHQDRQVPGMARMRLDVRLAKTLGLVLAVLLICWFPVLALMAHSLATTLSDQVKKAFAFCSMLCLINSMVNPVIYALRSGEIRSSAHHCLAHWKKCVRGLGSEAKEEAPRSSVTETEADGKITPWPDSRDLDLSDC

Cannabinoid receptor 1 = Cannabinoid receptor 1 (Homo sapiens, UniProt P21554); assay: Displacement of [3H]CP-55940 from human CB1 receptor; how it was run: as §1
Cannabinoid receptor 1, sequence (P21554 whole entry): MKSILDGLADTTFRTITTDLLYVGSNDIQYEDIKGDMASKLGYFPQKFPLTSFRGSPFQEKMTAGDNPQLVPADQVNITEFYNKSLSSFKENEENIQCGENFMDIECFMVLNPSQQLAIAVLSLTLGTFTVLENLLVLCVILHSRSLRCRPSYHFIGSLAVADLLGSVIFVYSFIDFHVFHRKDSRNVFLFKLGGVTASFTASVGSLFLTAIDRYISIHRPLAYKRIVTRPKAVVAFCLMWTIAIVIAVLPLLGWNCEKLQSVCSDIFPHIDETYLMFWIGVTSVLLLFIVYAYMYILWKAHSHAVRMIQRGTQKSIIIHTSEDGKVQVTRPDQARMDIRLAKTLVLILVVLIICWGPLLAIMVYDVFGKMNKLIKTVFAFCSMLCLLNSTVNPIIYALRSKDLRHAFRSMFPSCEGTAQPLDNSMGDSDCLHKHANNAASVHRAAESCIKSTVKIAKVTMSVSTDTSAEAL

Cannabinoid receptor 2 [2] = target: T2, Cannabinoid receptor 2 (Rattus norvegicus, UniProt Q9QZN9); assay: Agonist activity at rat brain CB2 receptor by GTPgammaS binding assay; assay type: functional
T2 sequence (Q9QZN9 whole entry): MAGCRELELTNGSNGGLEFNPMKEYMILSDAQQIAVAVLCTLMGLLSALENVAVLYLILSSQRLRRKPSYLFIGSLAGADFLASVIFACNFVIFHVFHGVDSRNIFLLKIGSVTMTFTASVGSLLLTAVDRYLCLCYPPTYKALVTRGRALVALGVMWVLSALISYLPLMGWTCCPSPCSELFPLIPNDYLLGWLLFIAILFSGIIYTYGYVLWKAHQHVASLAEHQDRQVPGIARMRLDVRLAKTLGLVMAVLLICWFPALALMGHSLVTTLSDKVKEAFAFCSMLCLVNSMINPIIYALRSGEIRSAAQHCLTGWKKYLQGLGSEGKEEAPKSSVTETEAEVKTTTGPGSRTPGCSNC

Liver microsomes [3] = assay: Metabolic stability in rat liver microsomes; assay type: ADME, Microsome
How it was run: (§2)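 Parent compound incubated with rat (RLM) or human (HLM) liver microsomes for 30 min; result given as % parent remaining.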

Liver microsomes [4] = assay: Metabolic stability in human liver microsomes; assay type: ADME, Microsome; how it was run: as §2
Cannabinoid receptor 2 [5] = target: T1, Cannabinoid receptor 2; assay: Inhibition of [3H]CP-55940 binding to human CB2 receptor at 10 uM
Target sequence in this assay (P34972 whole entry, looked up): as the sequence (P34972 whole entry) above

Rattus norvegicus = assay: Antiallodynic effect against rat hind paw insition model assessed as paw withdrawal at 30 mg/kg, ip; assay type: functional, organism-based; design: dose 30 mg/kg
How it was run: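 Rat hindpaw incision surgery model with vehicle and morphine treatment groups. Mechanical paw withdrawal threshold of the left hindpaw was followed over time. Data are mean ± SEM; one-way ANOVA with post-hoc protected t-test versus the vehicle-treated surgery group.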

[6] = AUC (0 to infinity) in Sprague-Dawley rat at 1 mg/kg, iv; assay type: ADME, organism-based; design: time infinity, dose 1 mg/kg, route intravenous; conditions: plasma
[7] = Oral bioavailability in Sprague-Dawley rat at 100 mg/kg; assay type: ADME, organism-based; conditions: in vivo
How it was run: (§3)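 Male Sprague-Dawley rats dosed 100 mg/kg po. Cmax and oral F are mean ± SD of three animals; F is referenced to a 1.0 mg/kg iv dose; Tmax is given as median and range.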

[8] = Tmax in Sprague-Dawley rat at 100 mg/kg, po; assay type: ADME, organism-based; design: dose 100 mg/kg, route oral; conditions: in vivo; how it was run: as §3
[9] = AUC (0 to infinity) in Sprague-Dawley rat at 100 mg/kg, po; assay type: ADME, organism-based; design: time infinity, dose 100 mg/kg, route oral; conditions: plasma
[10] = Half life in Sprague-Dawley rat at 1 mg/kg, iv; assay type: ADME, organism-based; design: dose 1 mg/kg, route intravenous; conditions: in vivo
[11] = Volume of distribution at steady state in Sprague-Dawley rat at 1 mg/kg, iv; assay type: ADME, organism-based; design: dose 1 mg/kg, route intravenous; conditions: in vivo, read-out: Vdss
[12] = Cmax in Sprague-Dawley rat at 100 mg/kg, po; assay type: ADME, organism-based; design: dose 100 mg/kg, route oral; conditions: in vivo; how it was run: as §3
[13] = Clearance in Sprague-Dawley rat at 1 mg/kg, iv; assay type: ADME, organism-based; design: dose 1 mg/kg, route intravenous; conditions: in vivo

SMILES	Ratio Ki (Homo sapiens)	Ki (Cannabinoid receptor 2 [1]) [µM]	Ki (Cannabinoid receptor 1) [µM]	EC50 (Cannabinoid receptor 2 [2]) [µM]	Stability (Liver microsomes [3]) [%]	Stability (Liver microsomes [4]) [%]	also measured
CCC(C)(C)C(=O)Nc1cc(C)c(C)c(S(=O)(=O)NC2CCCC2)c1	36	0.094	3.4	0.098	–	–	–
CCC(C)(C)C(=O)Nc1cc(C)c(C)c(S(=O)(=O)N2CCSC2)c1	300	0.0069	2.1	0.012	0	0	–
CCC(C)(C)C(=O)Nc1cc(C)c(C)c(S(=O)(=O)N2CCS(=O)(=O)CC2)c1	–	0.0084	–	0.02	10	1	inhibition (Cannabinoid receptor 2 [5]): 18%
CCC(C)(C)C(=O)Nc1cc(S(=O)(=O)N2CCOCC2)c(C)c(C)c1C	–	0.41	–	–	–	–	–
CCC(C)(C)C(=O)Nc1cc(S(=O)(=O)N2CCOCC2)cc(C)c1C	–	–	–	–	–	–	inhibition (Cannabinoid receptor 2 [5]): 15%
CCCCC(C)(C)C(=O)Nc1cc(C)c(C)c(S(=O)(=O)N2CCOCC2)c1	130	0.0011	0.14	0.082	0	0	–
CCC(C)(C)C(=O)Nc1cc2c(c(S(=O)(=O)N3CCOCC3)c1)CCCC2	100	0.014	1.4	1.4	2	1	–
Cc1cc(NC(=O)C2C(C)(C)C2(C)C)cc(S(=O)(=O)N2CCOCC2)c1C	69	0.016	1.1	0.066	31	17	–
CCC(C)(C)C(=O)Nc1cc(C)c(C)c(S(=O)(=O)N2CC[C@H](O)C2)c1	–	0.09	–	0.073	–	–	inhibition (Cannabinoid receptor 2 [5]): 6.3%
CCC(C)(C)C(=O)Nc1cc2c(c(S(=O)(=O)N3CCOCC3)c1)CCC2	140	0.012	1.7	1.7	9	10	–
CCC(C)(C)C(=O)Nc1cc(C)c(C)c(S(=O)(=O)N2CCCCC2)c1	240	0.0027	0.65	0.013	0	0	–
Cc1cc(NC(=O)C(C)(C)O)cc(S(=O)(=O)N2CCOCC2)c1C	–	2.08	–	–	–	–	–
CCC(C)(C)C(=O)Nc1cc(C)c(C)c(S(=O)(=O)N2CCC[C@@H]2CO)c1	–	0.043	–	0.098	–	–	inhibition (Cannabinoid receptor 2 [5]): 8.3%
Cc1cc(NC(=O)C(C)(C)c2ccccc2)cc(S(=O)(=O)N2CCOCC2)c1C	–	0.12	–	–	–	–	–
COCCC(C)(C)C(=O)Nc1cc(C)c(C)c(S(=O)(=O)N2CCOCC2)c1	–	0.11	–	–	–	–	–
CCC(C)(C)C(=O)Nc1cc(C)c(C)c(S(=O)(=O)N2CCOCC2)c1	150	0.017	2.5	0.038	28	17	Activity (Rattus norvegicus): Active; AUC(0-inf) [6]: 0.237 µg·h/mL; bioavailability [7]: 22%; Tmax [8]: 6 h; AUC(0-inf) [9]: 4.8 µg·h/mL; half-life [10]: 0.7 h; Vd [11]: 2.5 L/kg; Cmax [12]: 1.22 µg/mL; clearance [13]: 4.2 L/h/kg
CCC(C)(C)C(=O)Nc1cc(C)c(C)c(S(=O)(=O)NCC2CC2)c1	57	0.066	3.8	0.135	–	–	–
Cc1ccc(NC(=O)C2C(C)(C)C2(C)C)cc1S(=O)(=O)N1CCOCC1	150	–	–	0.011	2	1	–
CCCC(C)(C)C(=O)Nc1cc(C)c(C)c(S(=O)(=O)N2CCOCC2)c1	86	0.0097	0.83	0.021	9	1	–
CCC(C)(C)C(=O)Nc1cc(S(=O)(=O)N2CCOCC2)c(C)cc1C	–	0.76	–	–	–	–	–
Cc1cc(NC(=O)C(C)(C)C)cc(S(=O)(=O)N2CCOCC2)c1C	78	0.04	3.1	0.09	37	52	–
CCC(C)(C)C(=O)Nc1ccc(C)c(S(=O)(=O)N2CCOCC2)c1	–	0.29	–	–	–	–	–
Cc1cc(NC(=O)C(C)(C(F)(F)F)C(F)(F)F)cc(S(=O)(=O)N2CCOCC2)c1C	120	0.0066	0.78	0.011	22	11	–
CCC(C)(C)C(=O)Nc1cc(C)c(C)c(S(=O)(=O)N2CCCCCC2)c1	200	0.009	1.8	0.022	0	0	–
